EBNA-1 inh: blocks EBNA-1 binding to DNA | EBNA-1 DNA binding, fluorescence polarization | inhibition, % at 14.8 µM | hit rate 0.34% among 300,000; in the data active = inhibition above about 28%
NS3 helicase inh: inhibitors of Hepatitis C virus NS3 helicase; inhibition, % at 10.9 µM; AID 1800; hit rate 0.56% among 290,000; NS3 helicase DNA unwinding, Cy5 molecular beacon fluorescence;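 active = inhibition above the mean of all tested compounds plus 3 SD, set per campaign, cut at about 35% in these data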;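 also: 0% = DMSO wells and 100% = thioflavine S control wells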
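System: NS3 helicase fragment of HCV / Schedule: 1 h at 25 °C / Control set: DMSO alone as 0% and 110 µM thioflavine S as 100% / Reagent: Cy5/quencher beacon DNA duplex and ATP to start / Technique: Cy5 fluorescence / Replication: singlicate / Evaluation: % inhibition of end-to-start signal ratio versus controls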
ZTA counter: counter-screen for EBNA-1 inhibitors: inhibitors of Epstein-Barr virus ZTA; P03206; ZTA-DNA binding, fluorescence polarization; inhibition, % at 11 µM; hit rate 0.15% among 320,000; AID 2234; in the data active = inhibition above about 33%
Target sequence (P03206 whole entry, looked up): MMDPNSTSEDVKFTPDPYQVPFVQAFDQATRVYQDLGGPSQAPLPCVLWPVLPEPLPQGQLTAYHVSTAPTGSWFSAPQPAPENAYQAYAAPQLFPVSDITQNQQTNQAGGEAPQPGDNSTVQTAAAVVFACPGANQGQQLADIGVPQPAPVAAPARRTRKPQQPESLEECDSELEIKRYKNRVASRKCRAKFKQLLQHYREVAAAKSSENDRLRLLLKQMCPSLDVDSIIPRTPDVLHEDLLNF
CTSL1 counter: cathepsin L1 inhibition, PFM18AAP counter-screen | recombinant F. hepatica cathepsin L1, Z-Leu-Arg-MCA fluorescence | inhibition, % at 5.96 µM | hit rate 0.49% among 300,000 | AID 1906;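 active = inhibition above the mean of all tested compounds plus 3 SD, set per screening campaign, cut at about 17% in these data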;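 also: 0% = plate median of test compound wells and 100% = 1 µM Z-Phe-Ala-diazomethylketone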
* marks the source's active call; other numbers are inactive results; nt = not tested or not shown; + = active, no number. Rows were chosen to be rich in hits. Some 1.4% of all compounds tested hit in one or more screens of this group.

SMILES	EBNA-1 inh	NS3 helicase inh	ZTA counter	CTSL1 counter
NC(=O)c1ccc(N=C2C(=O)Nc3ccc([N+](=O)[O-])cc32)cc1	6	-19	-10	109*
O=C(O)C1CCN(C(=O)c2ccco2)CC1	-6	3	8	2
Cc1ccnc(N/C=C(/NC(=O)c2ccccc2)C(=O)N/N=C\c2ccc(F)cc2)n1	-1	-1	-12	20*
CSc1nc2ccccc2n1Cc1cccc(F)c1	6	-2	5	-3
CN(C)S(=O)(=O)c1ccc(S(=O)(=O)N(Cc2ccco2)Cc2ccccc2Cl)cc1	18	-4	12	36*
O=[N+]([O-])c1ccc(-n2nnnc2-c2ccccc2)c([N+](=O)[O-])c1	-7	7	4	20*
Cc1cc(C)c2c(=O)cc(C(F)F)oc2c1	3	-10	-17	17*
O=C1C(Cl)=C(N2CCOCC2)C(=O)N1c1cccc(C(F)(F)F)c1	-5	26	-26	23*
Cc1ccc(C(=O)NNC(=O)Cc2nc3nc(C)cc(C)n3n2)cc1	-13	-3	10	4
Cc1ccc(NC2=C(N3CCOCC3)C(=O)c3ccccc3C2=O)cc1	-2	6	-2	17*
CN(CC1CCCO1)S(=O)(=O)c1ccc(C(=O)N2CCN(c3ccccc3)CC2)cc1 (centres undefined)	8	3	5	-1
Cc1cc(C)nc(/N=C2\NC(=O)CC(C(=O)O)N2c2ccc(Oc3ccccc3)cc2)n1 (centres undefined)	9	16	3	37*
CC(C)C(OC(=O)c1nsc(Cl)c1Cl)C(=O)NCc1ccc2c(c1)OCO2 (centres undefined)	1	6	4	-4
O=C(N/N=C/c1cc(Br)c(O)c(Br)c1)c1cc2c(ccc3ccccc32)o1	nt	13	nt	nt
COc1cc2cc(C#N)c(SCC(=O)Nc3cc(C)on3)nc2cc1OC	12	3	0	-1
NC(=S)N/N=C\c1ccc(-c2cccc(Cl)c2Cl)o1	13	4	-1	19*
COc1cccc(CNC(=O)Cn2cccc2)c1	-7	1	-8	-5
CCc1ccccc1NC(=O)CSc1nnc([C@@H](N)Cc2ccccc2)o1	6	-1	1	68*
Nc1cc(C(=O)O)c(N)c2c1C(=O)c1ccccc1C2=O	146*	30	+	-1
CCOC(=O)c1c(-c2ccc(C)o2)csc1NC(=O)CN1CCCCC1	-11	-3	-19	10
CC(=O)c1ccc(N2CCN(C(=S)Nc3cccc(Cl)c3)CC2)cc1	56*	13	-2	-2
Cc1ccc(N2CC(C(=O)Nc3nnc(SCC(=O)Nc4nc(C)cs4)s3)CC2=O)cc1 (centres undefined)	31*	4	-11	3
COc1cc(NS(=O)(=O)c2ccc(NC(=S)NC(=O)/C=C/c3ccc(OC)c(OC)c3)cc2)ncn1	4	11	3	1
COc1ccc(/C=N/NC(=O)c2nn(-c3ccccc3)c(=O)c3c(N)scc23)cc1	-5	12	-9	31*
CCOC(=O)c1ccc(N2NC(=O)/C(=C/c3ccc(OC(=O)c4ccco4)c(OC)c3)C2=O)cc1	-4	29	2	4
SMILES	EBNA-1 inh	NS3 helicase inh	ZTA counter	CTSL1 counter
Cc1c(NC(=O)Nc2cccs2)cccc1[N+](=O)[O-]	0	17	2	17*
CCCN(CCC)C(=O)CC(c1ccccc1)c1ccco1 (centres undefined)	-3	18	3	41*
O=C(CCl)NN=C(c1ccccc1)c1ccccc1	-7	-9	1	37*
O=[N+]([O-])c1ccc(/C=N\NS(=O)(=O)c2ccc(F)cc2)o1	3	3	-6	20*
O=C(NC1CCCCC1)c1n[nH]c2c1CCCCC2	2	nt	6	1
O=C1C=C(NCCN2CCOCC2)C(=O)c2cnccc21	7	-1	18	100*
CC(C)CC(=O)NC(=S)Nc1ccccc1N1CCCC1	15	2	15	20*
CCC(C)[C@H](N)c1nnc(SCC(=O)Nc2ccc(C)cc2C)o1 (some centres undefined)	4	2	7	32*
CS(=O)(=O)N(CC(=O)N1CCc2ccccc2C1)c1ccccc1F	3	nt	-16	-2
CC(CCc1ccccc1)NC(=O)c1cccc(F)c1 (centres undefined)	-11	-7	-10	-3
CCOc1ccccc1NC(=O)c1cccc(NC(=O)CC(c2ccccc2)c2ccccc2)c1	1	-23	-7	18*
CC(=O)Oc1cccc(C2C3=C(CC(C)(C)CC3=O)Nc3ccccc3N2C(C)=O)c1 (centres undefined)	-19	1	-9	-14
COc1ccc(CN2CC(C(=O)NCCCN3CCOCC3)CC2=O)cc1 (centres undefined)	-1	-9	-15	21*
Cc1ccc(C(=O)C(OC(=O)CNC(=O)c2ccc(Cl)cc2)c2ccccc2)cc1 (centres undefined)	-13	-11	-15	20*
COC(=O)c1ccc(NC(=O)Nc2ccc(OC)cc2)cc1	-9	-12	-7	5
CN1C(=O)C(O)(CC(=O)/C=C/C=C/c2ccccc2)c2ccccc21 (centres undefined)	12	-1	1	32*
COc1cc(/C=C/C(=O)NCCc2ccc(S(N)(=O)=O)cc2)ccc1OCC#N	1	-11	-15	2
COc1cccc(C(O)c2cnc(C(C)C)n2C)c1 (centres undefined)	2	-3	2	-1
COc1cc(Br)cc(/C=N/N(CCO)C2=NS(=O)(=O)c3ccccc32)c1OC	-6	-25	-23	-3
COc1ccc(C)cc1NC(=O)c1cc2ccccc2o1	3	-5	0	33*
CC1(C)CNC(=O)CC(C)(C)N1O	-4	6	0	-5
COC(=O)c1cc(C)nc2c1C(=O)C(=O)C=C2N1CCOCC1	-1	-3	57*	110*
CCn1c(SC(C)C)nnc1C1CCN(S(=O)(=O)c2ccc(OC)cc2)CC1	14	13	0	-1
Cc1ccc2c(cnn2C(=O)CCCC(=O)NCc2ccc(F)cc2)c1	-2	-9	14	87*
CC(/C=C1\SC(=O)N(CC(=O)Nc2ccc(O)cc2)C1=O)=C\c1ccccc1	28*	-2	7	5
CCOC(=O)C1CCN(C(=O)C(C)Sc2ccc(Cl)cc2)CC1 (centres undefined)	-11	4	-5	5
Cc1noc(C)c1S(=O)(=O)N(CC(=O)N1CCCC1)c1ccc(C(C)C)cc1	6	-2	-9	-1
COc1ccc(C(=O)Nc2ccc3c(c2)C(=O)c2ccccc2C3=O)cc1OC	6	8	7	5
Oc1ccc(O)cc1	7	nt	6	0
COc1ccc(OC)c(NC(=O)c2cc3ccccc3o2)c1	6	-3	-16	2
